From PubChem BioAssay AID652011 (Sanford-Burnham Center for Chemical Genomics, 2013)
Values joined by “and” are separate entries in the source; they are usually repeats but may differ in a detail not shown here. Equal values may be shown once.

target: Hypoxia-inducible factor 1-alpha (Homo sapiens) (UniProt Q16665); assay: HIF-1a and HIF-2a reporter inhibitors, SAR follow-up, cell-based, luminescence, MIAPaCa-2, 786-0, panel (AID 652011); conditions: MIAPaCa-2/PANC HIF reporter, luciferase luminescence, desferoxamine, overnight, HIF1a, run 1; at 99 µM (top of the series)
Sequence (Q16665 whole entry, looked up): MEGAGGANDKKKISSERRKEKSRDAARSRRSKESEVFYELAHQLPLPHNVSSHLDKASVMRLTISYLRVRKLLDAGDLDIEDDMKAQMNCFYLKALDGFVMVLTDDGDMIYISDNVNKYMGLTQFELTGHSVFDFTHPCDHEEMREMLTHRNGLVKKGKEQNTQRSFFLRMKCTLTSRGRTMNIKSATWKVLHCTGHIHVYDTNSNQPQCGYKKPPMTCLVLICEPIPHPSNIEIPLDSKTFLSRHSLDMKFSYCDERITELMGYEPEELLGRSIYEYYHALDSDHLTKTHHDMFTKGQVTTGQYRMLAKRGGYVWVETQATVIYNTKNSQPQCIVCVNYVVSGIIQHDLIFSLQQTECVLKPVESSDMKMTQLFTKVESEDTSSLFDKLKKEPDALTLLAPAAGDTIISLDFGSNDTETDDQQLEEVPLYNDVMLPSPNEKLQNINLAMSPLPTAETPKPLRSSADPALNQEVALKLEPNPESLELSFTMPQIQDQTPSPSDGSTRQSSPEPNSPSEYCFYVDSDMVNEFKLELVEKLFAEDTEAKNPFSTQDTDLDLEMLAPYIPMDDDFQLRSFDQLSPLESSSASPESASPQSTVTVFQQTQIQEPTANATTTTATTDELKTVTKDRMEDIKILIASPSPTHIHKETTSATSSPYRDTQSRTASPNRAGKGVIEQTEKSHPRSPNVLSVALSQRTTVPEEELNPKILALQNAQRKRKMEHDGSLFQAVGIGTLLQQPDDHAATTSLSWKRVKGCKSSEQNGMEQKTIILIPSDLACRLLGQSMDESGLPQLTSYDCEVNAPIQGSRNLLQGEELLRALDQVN
Outline: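 Reagent: Desferoxamine added before compound | Doses: Compounds from 10 mM and 0.3125 mM stocks, 1% DMSO final | Times: Overnight seeding and compound exposure, 37 °C, 5% CO2, 10-min detection | Measured by: One-Glo luciferase luminescence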

SMILES	inhibition
CCOc1ccccc1NC(=O)CCc1nc(-c2ccc(C(C)(C)C)cc2)no1	54.8%
CC(C)(C)c1ccc(-c2noc(CCC(=O)N3CCCCC3)n2)cc1	102%
CCc1ccc(-c2noc(CCC(=O)NC3CC3)n2)cc1	-66.8%
O=C(O)CCc1nc(-c2ccccc2)no1	4.64%
CC(C)(C)c1ccc(-c2noc(CCC(=O)NC3CCC3)n2)cc1	31.6%
CCCCc1ccc(-c2noc(CCC(=O)NC3CC3)n2)cc1	2.18%
CC(C)(C)c1ccc(-c2noc(CCC(=O)NC3CC3)n2)cc1	-50.8%
CCCCc1ccc(-c2noc(CCC(=O)NCC)n2)cc1	-6.32%
CCNC(=O)CCc1nc(-c2ccccc2Cl)no1	-17.5%
CCNC(=O)CCc1nc(-c2ccc(C(C)C)cc2)no1	-33%
CCCCc1ccc(-c2noc(CCC(=O)NC(C)CC)n2)cc1 (stereo not given)	29.2%
CC(C)c1ccc(-c2noc(CCC(=O)NC(C)(C)C)n2)cc1	-0.968%
COc1ccccc1NC(=O)CCc1nc(-c2ccc(C(C)(C)C)cc2)no1	67.6%
CCNC(=O)CCc1nc(-c2ccc(C(C)(C)C)cc2)no1	-11.3% and -13.8%
CC(C)CNC(=O)CCc1nc(-c2ccc(C(C)(C)C)cc2)no1	-21.6%
CCCNC(=O)CCc1nc(-c2ccc(C(C)(C)C)cc2)no1	-1.08%
CC(C)(C)c1ccc(-c2noc(CCC(=O)Nc3ccccc3)n2)cc1	43%
CC(C)c1ccc(-c2noc(CCC(=O)NC3CC3)n2)cc1	-58.4%
CCNC(=O)CCc1nc(-c2cccc(F)c2)no1	-22%
CCc1ccc(-c2noc(CCC(=O)NC)n2)cc1	-61.6%
